The subject of one experiment is HEK293. Put plainly: Cytotoxicity against HEK293 cells by MTT assay. It counts as cell-based. Conditions: Homo sapiens. The method in brief:
(§1)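 Growth inhibition in 96-well plates, read by cell-mediated reduction of tetrazolium (MTT) to insoluble formazan, with doxorubicin as standard. Cell lines are A549 (alveolar adenocarcinoma, CCL-185), HeLa (cervical, CCL-2), MDA-MB-231 (breast, HTB26), MCF7 (breast, HTB22) and normal embryonic kidney HEK293. IC50 taken from plotted absorbance data, given as mean ± SD of three independent determinations.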
In general terms: Tetrazolium dyes change colour on reduction, which living cells bring about.

Another experiment has as its system MCF7. Put plainly: Cytotoxicity against human MCF7 cells by MTT assay. The experiment is classed as functional, cell-based. The method in brief:
as §1

For the next experiment, the system named is A549. Description: Cytotoxicity against human A549 cells by MTT assay. It counts as functional, cell-based. An outline of the steps: as §1
Another experiment has as its system HeLa. Put plainly: Cytotoxicity against human HeLa cells by MTT assay. It counts as functional, cell-based. The method in brief:
as §1

Another experiment concerns MDA-MB-231. Put plainly: Cytotoxicity against human MDA-MB-231 cells by MTT assay. It counts as functional, cell-based. The method in brief: as §1

Molecules are shown by their SMILES. Where only a bound is given, the exact number is not on record here.

On to `Cc1ccc(C(=O)CN2C(=O)CSC2=O)cc1`, for which the IC50 with HEK293 is more than 100 µM; in the experiment with MCF7, more than 100 µM; in the experiment with A549 it was 17 µM; with HeLa, more than 100 µM; with MDA-MB-231 it was more than 100 µM.
`Cc1cc2c(cc1C)C(Cl)=C(/C=C1\SC(=O)NC1=O)CCC2`: the IC50 is more than 100 µM in the experiment on HEK293; more than 100 µM in the experiment with MCF7; 5.39 µM in the experiment on A549; 5.89 µM in the experiment with HeLa; 5.79 µM in the experiment on MDA-MB-231.
With `Cc1cc2c(cc1C)C(Cl)=C(/C=C1\SC(=O)N(CC(=O)c3ccc(Cl)cc3)C1=O)CCC2`, the IC50 is more than 100 µM with HEK293; 9.85 µM in the experiment with MCF7; 3.49 µM with A549; more than 100 µM in the experiment on HeLa; more than 100 µM in the experiment on MDA-MB-231.
Take `O=C(CN1C(=O)S/C(=C\C2=C(Cl)c3ccccc3CCC2)C1=O)c1ccc(Cl)cc1`: the IC50 with HEK293, with MCF7, in the experiment with A549, in the experiment with HeLa and in the experiment with MDA-MB-231 was more than 100 µM throughout.
`O=C(CN1C(=O)CSC1=O)c1ccc(Cl)cc1`: the IC50 was 14 µM in the experiment with HEK293; more than 100 µM in the experiment on MCF7; more than 100 µM with A549; more than 100 µM with HeLa; more than 100 µM in the experiment with MDA-MB-231.
For `O=C(CN1C(=O)S/C(=C\C2=C(Cl)c3ccccc3CCC2)C1=O)c1ccc(Br)cc1`, the IC50 in the experiment with HEK293 is more than 100 µM; in the experiment with MCF7, 51.7 µM; in the experiment on A549 it was 5.75 µM; in the experiment on HeLa, more than 100 µM; in the experiment with MDA-MB-231 it was more than 100 µM.
In the case of `O=C(CN1C(=O)CSC1=O)c1ccccc1`, the IC50 in the experiment on HEK293 was more than 100 µM; with MCF7, more than 100 µM; in the experiment on A549, 14.1 µM; with HeLa, more than 100 µM; in the experiment with MDA-MB-231, more than 100 µM.
Take `COc1ccc(C(=O)CN2C(=O)S/C(=C\C3=C(Cl)c4cc(C)c(C)cc4CCC3)C2=O)cc1`: the IC50 in the experiment with HEK293 was more than 100 µM; with MCF7, more than 100 µM; in the experiment with A549, more than 100 µM; in the experiment on HeLa it was 17.9 µM; in the experiment on MDA-MB-231, 7.89 µM.
With `O=C1NC(=O)/C(=C/C2=C(Cl)c3ccccc3CCC2)S1`, the IC50 with HEK293, in the experiment with MCF7, with A549, in the experiment on HeLa and in the experiment on MDA-MB-231 was more than 100 µM each time.
Take `Cc1cc2c(cc1C)C(Cl)=C(/C=C1\SC(=O)N(CC(=O)c3ccccc3)C1=O)CCC2`: the IC50 in the experiment on HEK293 was more than 100 µM; with MCF7 it was more than 100 µM; with A549 it was more than 100 µM; in the experiment on HeLa, 7.89 µM; with MDA-MB-231, more than 100 µM.
As to `COc1cccc2c1C(=O)c1c(O)c3c(c(O)c1C2=O)C[C@@](O)(C(=O)CO)C[C@@H]3O[C@H]1C[C@H](N)[C@H](O)[C@H](C)O1` [DOXORUBICIN], in the experiment on HEK293, the IC50 was more than 100 µM.
With `COc1ccc(C(=O)CN2C(=O)CSC2=O)cc1`, the IC50 in the experiment with HEK293, with MCF7, in the experiment with A549, with HeLa and in the experiment on MDA-MB-231 was more than 100 µM throughout.
As to `O=C(CN1C(=O)CSC1=O)c1ccc(Br)cc1`, the IC50 in the experiment with HEK293 is more than 100 µM; with MCF7 it was more than 100 µM; in the experiment on A549, 22.7 µM; with HeLa, more than 100 µM; in the experiment on MDA-MB-231, more than 100 µM.
Turning to `Cc1ccc(C(=O)CN2C(=O)S/C(=C\C3=C(Cl)c4cc(C)c(C)cc4CCC3)C2=O)cc1`, the IC50 is more than 100 µM with HEK293; 1.91 µM with MCF7; more than 100 µM in the experiment with A549; more than 100 µM in the experiment on HeLa; 13.4 µM in the experiment with MDA-MB-231.
Consider `Cc1ccc(C(=O)CN2C(=O)S/C(=C\C3=C(Cl)c4ccccc4CCC3)C2=O)cc1`, for which the IC50 with HEK293 was more than 100 µM; in the experiment on MCF7, more than 100 µM; in the experiment on A549, more than 100 µM; in the experiment on HeLa, 7.89 µM; in the experiment on MDA-MB-231, 5.84 µM.
For the compound `O=C(CN1C(=O)S/C(=C\C2=C(Cl)c3ccccc3CCC2)C1=O)c1ccccc1`, the IC50 with HEK293 was more than 100 µM; with MCF7, 5.31 µM; with A549, 4.89 µM; with HeLa, 2.98 µM; with MDA-MB-231 it was 13.3 µM.
For `Cc1cc2c(cc1C)C(Cl)=C(/C=C1\SC(=O)N(CC(=O)c3ccc(Br)cc3)C1=O)CCC2` the same measures were more than 100 µM, 36.8 µM, 9.69 µM, more than 100 µM and more than 100 µM.
For `COc1ccc(C(=O)CN2C(=O)S/C(=C\C3=C(Cl)c4ccccc4CCC3)C2=O)cc1` the same measures were more than 100 µM, 8.95 µM, 5.44 µM, more than 100 µM and more than 100 µM.

One may read the IC50 as the midpoint of a concentration-inhibition curve. High values mean weaker potency in that assay, low ones greater potency in that assay.

The values are drawn from ChEMBL document CHEMBL3098029, “Studies on the synthetic and structural aspects of benzosuberones bearing 2, 4-thiazolidenone moiety as potential anti-cancer agents” (Eur J Med Chem, 2014).
